Activity calls are given as the source filed them. The calls are words filed in the database; no cut-off is given here.
Tests used:
SH-SY5Y [1] = assay: Cytotoxicity against SH-SY5Y cells assessed as cell viability after 48 hrs by MTT method; type: functional, cell-based; details: Homo sapiens
Outline: (§1)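 SH-SY5Y human neuroblastoma cells exposed to compounds for 48 h; viability read by MTT; dose–response curves; highest concentration tested 100 μM.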

Tubulin (Homo sapiens) = Tubulin (Homo sapiens) (UniProt P68371+Q9H4B7+P0DPH7+P68366+Q13509+Q71U36+P04350+Q3ZCM7+P07437+P68363+Q9BQE3+Q6PEY2+Q13885+Q9BVA1+Q9BUF5); assay: Induction of tubulin depolymerization after 16 hrs; type: protein-complex assay
Outline: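 Cells treated 16 h with tubulin-disrupting agents; proteins harvested in presence of paclitaxel to fix polymerized and unpolymerized tubulin; soluble (non-polymerized) and pellet (polymerized) fractions run on SDS-PAGE and immunoblotted with monoclonal mouse anti-tubulin antibody.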

SH-SY5Y [2] = assay: Cytotoxicity against SH-SY5Y cells assessed as cell viability upto 100 uM after 48 hrs by MTT method; type: functional, cell-based; details: Homo sapiens; outline: as §1
SH-SY5Y [3] = assay: Cytotoxicity against SH-SY5Y cells assessed as cell viability above 10 uM after 48 hrs by MTT method; type: functional, cell-based; details: Homo sapiens; outline: as §1

Structure (SMILES) | IC50 (SH-SY5Y [1]) | Activity (Tubulin (Homo sapiens)) | Activity (SH-SY5Y [2]) | also measured
COc1cc([C@@H]2c3cc4c(cc3[C@H](O)[C@H]3COC(=O)[C@H]23)OCO4)cc(OC)c1OC [PODOFILOX] | 7 nM | Active |  | 
COc1cc(Cn2nncc2Cc2ccc3c(c2)OCO3)cc(OC)c1OC |  |  | Not toxic | 
CC(=O)O[C@H]1C(=O)[C@@]2(C)[C@H]([C@H](OC(=O)c3ccccc3)[C@]3(O)C[C@H](OC(=O)[C@H](O)[C@@H](NC(=O)c4ccccc4)c4ccccc4)C(C)=C1C3(C)C)[C@]1(OC(C)=O)CO[C@@H]1C[C@@H]2O |  | inactive |  | 
COc1cc(Cc2cnnn2Cc2ccc3c(c2)OCO3)cc(OC)c1OC |  |  | Not toxic | 
COc1cc(C(O)c2cnnn2Cc2ccc3c(c2)OCO3)cc(OC)c1OC (stereo unspecified) |  |  | Not toxic | 
COc1cc2c(c(OC)c1OC)-c1cc3c(cc1Cn1nncc1C2)OCO3 |  |  |  | Activity (SH-SY5Y [3]): Toxic
COc1cc(C2c3cc4c(cc3Cn3nncc32)OCO4)cc(OC)c1OC (racemic) | 1500 nM | Active |  | 
COc1cc2c(c(OC)c1OC)-c1cc3c(cc1Cc1cnnn1C2)OCO3 | 1100 nM |  |  | 
COc1ccc(/C=C\c2cc(OC)c(OC)c(OC)c2)cc1O |  | Active |  | 

— ChEMBL document CHEMBL1137455, “Replacement of the lactone moiety on podophyllotoxin and steganacin analogues with a 1,5-disubstituted 1,2,3-triazole via ruthenium-catalyzed click chemistry” (Bioorg Med Chem, 2007)
